Results from ChEMBL document CHEMBL1152560, “Substituted 2-arylbenzothiazoles as kinase inhibitors: hit-to-lead optimization” (Bioorg Med Chem, 2009).

Legend:
[1] = target: CDC42BPA protein (Homo sapiens) (UniProt B9EGA7); experiment: Residual activity of CDC42BPA at 0.1 uM by microplate scintillation counting
[2] = target: Platelet-derived growth factor receptor beta (Homo sapiens, UniProt P09619); experiment: Inhibition of PDGFRbeta in human HCT116 cells by cellular phosphorylation assay; format: cell-based, HCT-116
Chain of Platelet-derived growth factor receptor beta (P09619 whole entry): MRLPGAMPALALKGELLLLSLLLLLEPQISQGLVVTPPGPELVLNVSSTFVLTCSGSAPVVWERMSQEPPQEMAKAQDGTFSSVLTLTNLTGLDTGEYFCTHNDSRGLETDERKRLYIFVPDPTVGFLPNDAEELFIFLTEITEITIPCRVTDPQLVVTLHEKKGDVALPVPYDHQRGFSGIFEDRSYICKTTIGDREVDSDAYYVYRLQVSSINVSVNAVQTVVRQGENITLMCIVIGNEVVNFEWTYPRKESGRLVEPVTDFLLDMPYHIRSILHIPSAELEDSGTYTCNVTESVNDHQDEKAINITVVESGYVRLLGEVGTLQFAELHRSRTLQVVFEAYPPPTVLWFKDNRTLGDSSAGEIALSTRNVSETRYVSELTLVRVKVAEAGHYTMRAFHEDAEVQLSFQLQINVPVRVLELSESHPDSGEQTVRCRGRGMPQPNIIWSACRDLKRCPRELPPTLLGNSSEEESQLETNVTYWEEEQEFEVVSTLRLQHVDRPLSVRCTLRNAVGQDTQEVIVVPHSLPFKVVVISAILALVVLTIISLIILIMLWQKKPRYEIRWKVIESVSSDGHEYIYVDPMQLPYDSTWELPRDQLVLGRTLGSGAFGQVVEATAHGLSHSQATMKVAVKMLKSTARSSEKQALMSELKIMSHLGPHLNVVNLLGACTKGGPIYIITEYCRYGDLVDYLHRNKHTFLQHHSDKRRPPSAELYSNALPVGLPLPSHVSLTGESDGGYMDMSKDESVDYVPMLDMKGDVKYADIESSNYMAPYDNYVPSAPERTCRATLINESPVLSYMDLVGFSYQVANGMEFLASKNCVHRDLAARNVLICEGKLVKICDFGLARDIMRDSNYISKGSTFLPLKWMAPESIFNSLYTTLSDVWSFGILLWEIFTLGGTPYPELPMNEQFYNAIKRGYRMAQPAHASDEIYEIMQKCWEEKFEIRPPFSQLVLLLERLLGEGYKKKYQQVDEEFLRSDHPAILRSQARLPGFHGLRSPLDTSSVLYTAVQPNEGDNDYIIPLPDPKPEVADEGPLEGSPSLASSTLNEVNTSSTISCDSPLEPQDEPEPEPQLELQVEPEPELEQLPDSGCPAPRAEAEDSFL
How it was run: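 Cells expressing PDGFRβ were treated with compound, then stimulated to give maximal autophosphorylation in controls. Cells were lysed, and receptor phosphorylation was quantified by sandwich ELISA with a receptor-specific capture antibody and an anti-phosphotyrosine antibody. EC50 from a sigmoidal curve relative to the stimulated high control. Nine concentrations, 1 nM–10 μM in half-log steps, each in duplicate.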

[3] = target: T1, Serine/threonine-protein kinase Nek3 (Homo sapiens) (UniProt P51956); experiment: Residual activity of NEK3 at 1 uM by microplate scintillation counting
T1 sequence (whole entry): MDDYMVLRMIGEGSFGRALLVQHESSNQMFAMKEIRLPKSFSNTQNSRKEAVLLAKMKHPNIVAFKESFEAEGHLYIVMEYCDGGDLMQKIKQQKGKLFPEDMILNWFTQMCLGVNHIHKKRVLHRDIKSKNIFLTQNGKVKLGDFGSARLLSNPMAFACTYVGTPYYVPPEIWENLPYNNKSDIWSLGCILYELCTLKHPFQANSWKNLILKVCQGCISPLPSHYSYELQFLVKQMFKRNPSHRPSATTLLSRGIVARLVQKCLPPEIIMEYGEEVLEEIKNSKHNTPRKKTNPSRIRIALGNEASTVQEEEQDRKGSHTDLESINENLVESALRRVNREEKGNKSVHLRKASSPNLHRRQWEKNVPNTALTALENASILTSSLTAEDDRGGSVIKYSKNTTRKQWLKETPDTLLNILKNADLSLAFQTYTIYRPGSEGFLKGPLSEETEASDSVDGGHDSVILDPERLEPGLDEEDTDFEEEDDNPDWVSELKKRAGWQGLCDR

[4] = target: Rho-associated protein kinase 1 (Homo sapiens) (UniProt Q13464); experiment: Residual activity of ROCK1 at 10 uM by microplate scintillation counting
Chain of Rho-associated protein kinase 1 (Homo sapiens) (Q13464 2-1354 limits assumed): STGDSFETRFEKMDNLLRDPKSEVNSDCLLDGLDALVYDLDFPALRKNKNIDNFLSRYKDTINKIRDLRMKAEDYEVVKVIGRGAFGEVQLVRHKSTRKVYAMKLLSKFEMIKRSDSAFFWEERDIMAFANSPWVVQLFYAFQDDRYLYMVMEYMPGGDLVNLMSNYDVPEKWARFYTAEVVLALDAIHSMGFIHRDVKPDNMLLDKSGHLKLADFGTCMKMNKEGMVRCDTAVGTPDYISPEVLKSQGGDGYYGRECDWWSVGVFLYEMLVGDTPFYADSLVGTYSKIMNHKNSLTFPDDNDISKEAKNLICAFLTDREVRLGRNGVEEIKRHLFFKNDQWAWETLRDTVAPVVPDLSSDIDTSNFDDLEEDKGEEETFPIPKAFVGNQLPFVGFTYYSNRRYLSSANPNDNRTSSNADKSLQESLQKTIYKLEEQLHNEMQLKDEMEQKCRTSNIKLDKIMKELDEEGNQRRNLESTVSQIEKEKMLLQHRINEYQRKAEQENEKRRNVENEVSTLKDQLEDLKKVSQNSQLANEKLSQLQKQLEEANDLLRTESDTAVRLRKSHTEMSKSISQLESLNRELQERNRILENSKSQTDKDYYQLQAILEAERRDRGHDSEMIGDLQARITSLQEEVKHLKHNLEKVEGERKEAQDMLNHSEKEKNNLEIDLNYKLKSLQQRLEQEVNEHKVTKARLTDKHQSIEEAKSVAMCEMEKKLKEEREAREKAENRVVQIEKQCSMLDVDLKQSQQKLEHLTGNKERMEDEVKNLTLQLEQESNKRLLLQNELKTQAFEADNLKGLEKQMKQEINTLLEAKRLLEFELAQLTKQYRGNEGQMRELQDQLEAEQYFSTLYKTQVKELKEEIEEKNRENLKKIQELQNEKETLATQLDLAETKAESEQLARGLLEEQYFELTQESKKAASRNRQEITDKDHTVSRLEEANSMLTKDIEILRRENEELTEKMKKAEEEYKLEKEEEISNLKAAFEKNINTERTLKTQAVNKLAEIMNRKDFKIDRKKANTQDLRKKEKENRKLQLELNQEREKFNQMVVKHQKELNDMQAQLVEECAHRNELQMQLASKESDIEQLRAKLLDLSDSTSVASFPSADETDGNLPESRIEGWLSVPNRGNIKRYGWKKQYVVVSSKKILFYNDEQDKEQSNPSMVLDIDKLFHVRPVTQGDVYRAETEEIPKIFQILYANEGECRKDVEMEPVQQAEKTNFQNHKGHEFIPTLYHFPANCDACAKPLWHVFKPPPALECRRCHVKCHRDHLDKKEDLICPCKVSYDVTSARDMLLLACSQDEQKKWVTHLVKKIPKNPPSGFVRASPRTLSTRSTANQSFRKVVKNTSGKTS

[5] = target: Epidermal growth factor receptor (Homo sapiens, UniProt P00533); experiment: Inhibition of EGFR in human HCT116 cells by cellular phosphorylation assay

Chain of CDC42BPA protein (Homo sapiens) (B9EGA7 as listed by the source): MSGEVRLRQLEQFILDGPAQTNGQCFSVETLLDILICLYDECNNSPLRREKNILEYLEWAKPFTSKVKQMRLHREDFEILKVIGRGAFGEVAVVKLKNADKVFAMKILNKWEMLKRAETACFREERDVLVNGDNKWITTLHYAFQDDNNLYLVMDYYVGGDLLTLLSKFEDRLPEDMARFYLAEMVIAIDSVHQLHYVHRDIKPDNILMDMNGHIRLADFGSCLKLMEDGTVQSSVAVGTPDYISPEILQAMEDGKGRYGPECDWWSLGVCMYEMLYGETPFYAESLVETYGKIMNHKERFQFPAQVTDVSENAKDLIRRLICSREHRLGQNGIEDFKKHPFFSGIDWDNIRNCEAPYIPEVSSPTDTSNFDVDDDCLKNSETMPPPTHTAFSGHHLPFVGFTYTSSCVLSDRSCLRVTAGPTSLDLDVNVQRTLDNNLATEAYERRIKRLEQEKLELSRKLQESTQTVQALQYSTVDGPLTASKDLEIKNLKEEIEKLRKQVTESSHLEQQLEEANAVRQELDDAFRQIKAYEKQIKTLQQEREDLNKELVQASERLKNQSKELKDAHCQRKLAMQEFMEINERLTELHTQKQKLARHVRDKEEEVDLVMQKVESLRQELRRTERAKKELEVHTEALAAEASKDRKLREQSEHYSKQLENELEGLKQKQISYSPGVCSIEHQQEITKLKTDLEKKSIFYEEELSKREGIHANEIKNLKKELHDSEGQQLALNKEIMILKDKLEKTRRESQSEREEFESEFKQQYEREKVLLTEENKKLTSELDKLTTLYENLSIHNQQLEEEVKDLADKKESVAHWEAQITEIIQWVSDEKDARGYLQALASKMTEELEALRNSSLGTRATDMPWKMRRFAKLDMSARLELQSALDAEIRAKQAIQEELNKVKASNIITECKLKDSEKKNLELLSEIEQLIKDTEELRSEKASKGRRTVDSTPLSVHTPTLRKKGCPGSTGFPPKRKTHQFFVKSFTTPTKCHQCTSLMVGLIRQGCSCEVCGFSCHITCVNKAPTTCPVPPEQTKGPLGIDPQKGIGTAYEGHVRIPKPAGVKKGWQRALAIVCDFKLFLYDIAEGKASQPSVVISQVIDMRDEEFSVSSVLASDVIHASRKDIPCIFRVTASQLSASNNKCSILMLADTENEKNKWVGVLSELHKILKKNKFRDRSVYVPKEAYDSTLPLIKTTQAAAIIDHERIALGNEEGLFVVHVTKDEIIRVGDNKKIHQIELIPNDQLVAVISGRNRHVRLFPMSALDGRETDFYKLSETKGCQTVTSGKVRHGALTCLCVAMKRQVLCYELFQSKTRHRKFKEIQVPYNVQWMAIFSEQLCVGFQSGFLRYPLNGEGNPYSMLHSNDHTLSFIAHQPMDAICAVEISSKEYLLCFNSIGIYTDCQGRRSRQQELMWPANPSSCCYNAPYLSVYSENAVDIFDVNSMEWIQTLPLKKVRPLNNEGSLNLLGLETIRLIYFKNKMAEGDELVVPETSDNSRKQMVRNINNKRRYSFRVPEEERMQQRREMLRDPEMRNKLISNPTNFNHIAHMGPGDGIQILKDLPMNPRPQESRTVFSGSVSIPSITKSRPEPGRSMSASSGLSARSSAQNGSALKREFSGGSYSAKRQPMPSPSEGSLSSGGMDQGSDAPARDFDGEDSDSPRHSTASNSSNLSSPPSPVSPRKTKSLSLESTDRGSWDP

| residual activity [1] | EC50 [2] | residual activity [3] | residual activity [4] | EC50 [5] | SMILES |
| --- | --- | --- | --- | --- | --- |
| 104% | 2 µM | 110% | 81% |  | COc1cc2c(Oc3ccc(-c4nc5ccccc5s4)cc3)ncnc2cc1OCCCN1CCCC1 |
| 86% |  | 103% | 73% | > 10 µM | COc1cc2c(Oc3ccc(-c4nc5ccccc5s4)cc3F)ncnc2cc1OCCCN1CCN(C)CC1 |
| 112% | 0.17 µM | 102% | 68% |  | COc1cc2c(Oc3ccc(-c4nc5ccccc5s4)cc3)ncnc2cc1OCCCN1CCN(C)CC1 |
